Laboratory results published in ChEMBL document CHEMBL3407457, “Microwave-assisted synthesis of certain pyrrolylpyridines, some derived ring systems and their evaluation as anticancer and antioxidant agents” (Eur J Med Chem, 2015).

How the values were obtained:
DU-145 = assay: Growth inhibition of human DU145 cells after 48 hrs by sulforhodamine B assay; format: functional; settings: DU-145, 48 h
How it was run: (§1)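 NCI-60 five-dose screen: cells incubated 48 h with five concentrations (0.01-100 µM), read by sulforhodamine B protein assay. Log concentration-% growth inhibition curves gave GI50 (50% decrease in net growth), TGI (total growth inhibition) and LC50 (net 50% loss of initial cells). 5-FU positive control.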

[1] = Growth inhibition of human MOLT4 cells after 48 hrs by sulforhodamine B assay; format: functional; settings: MOLT-4, 48 h; how it was run: as §1
MCF7 = assay: Growth inhibition of human MCF7 cells after 48 hrs by sulforhodamine B assay; format: functional; settings: MCF7, 48 h; how it was run: as §1
[2] = Growth inhibition of human OVCAR4 cells after 48 hrs by sulforhodamine B assay; format: functional; settings: OVCAR-4, 48 h; how it was run: as §1
[3] = Growth inhibition of human UO31 cells after 48 hrs by sulforhodamine B assay; format: functional; settings: UO-31, 48 h; how it was run: as §1
HOP-62 = assay: Growth inhibition of human HOP62 cells after 48 hrs by sulforhodamine B assay; format: functional; settings: HOP-62, 48 h; how it was run: as §1
NCI-H522 = assay: Growth inhibition of human NCI-H522 cells after 48 hrs by sulforhodamine B assay; format: functional; settings: NCI-H522, 48 h; how it was run: as §1
[4] = Antioxidant activity assessed as DPPH radical scavenging activity at 10^-4 M incubated for 30 mins by spectrophotometry; format: physicochemical; settings: 0.5 h, 100 µM
How it was run: (§2)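 Compound at 10^-3 or 10^-4 M mixed with methanolic DPPH (0.1 mL of 1 mM stock; 3 mL total volume), shaken, kept in the dark 30 min at room temperature. Absorbance read at 517 nm. Scavenging (%) = (A_control − A_sample)/A_control × 100, where the control is DPPH in methanol alone. BHT served as reference antioxidant. Triplicate, mean ± SD of three independent experiments.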

[5] = Growth inhibition of human BT549 cells after 48 hrs by sulforhodamine B assay; format: functional; settings: BT-549, 48 h; how it was run: as §1
[6] = Growth inhibition of human EKVX cells after 48 hrs by sulforhodamine B assay; format: functional; how it was run: as §1
NCI-H226 = assay: Growth inhibition of human NCI-H226 cells after 48 hrs by sulforhodamine B assay; format: functional; settings: NCI-H226, 48 h; how it was run: as §1
[7] = Growth inhibition of human HOP92 cells after 48 hrs by sulforhodamine B assay; format: functional; settings: HOP-92, 48 h; how it was run: as §1
HL-60(TB) = assay: Growth inhibition of human HL-60(TB) cells after 48 hrs by sulforhodamine B assay; format: functional; settings: HL-60, 48 h
How it was run: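 NCI-60 five-dose screen, HL-60(TB) being one of the leukemia subpanel lines. Cells exposed to five concentrations (0.01-100 µM) for 48 h. GI50 (concentration giving 50% decrease in net cell growth) read from log concentration-% growth inhibition curves; TGI and LC50 also derived. 5-fluorouracil as positive control.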

[8] = Growth inhibition of human SF539 cells after 48 hrs by sulforhodamine B assay; format: functional; settings: SF-539, 48 h; how it was run: as §1
MDA-MB-231 = assay: Growth inhibition of human MDA-MB-231 cells after 48 hrs by sulforhodamine B assay; format: functional; settings: MDA-MB-231, 48 h; how it was run: as §1
[9] = Growth inhibition of human UACC62 cells after 48 hrs by sulforhodamine B assay; format: functional; settings: UACC-62, 48 h; how it was run: as §1
IGROV-1 = assay: Growth inhibition of human IGROV1 cells after 48 hrs by sulforhodamine B assay; format: functional; settings: IGROV-1, 48 h; how it was run: as §1
[10] = Growth inhibition of human RPMI8226 cells after 48 hrs by sulforhodamine B assay; format: functional; settings: RPMI-8226, 48 h; how it was run: as §1
SN12C = assay: Growth inhibition of human SN12C cells after 48 hrs by sulforhodamine B assay; format: functional; how it was run: as §1
SNB-75 = assay: Growth inhibition of human SNB75 cells after 48 hrs by sulforhodamine B assay; format: functional; settings: SNB-75, 48 h; how it was run: as §1
[11] = Antioxidant activity assessed as DPPH radical scavenging activity at 10^-3 M incubated for 30 mins by spectrophotometry; format: physicochemical; settings: 0.5 h, 1000 µM; how it was run: as §2
SF-268 = assay: Growth inhibition of human SF268 cells after 48 hrs by sulforhodamine B assay; format: functional; settings: SF-268, 48 h; how it was run: as §1
A498 = assay: Growth inhibition of human A498 cells after 48 hrs by sulforhodamine B assay; format: functional; settings: A498, 48 h; how it was run: as §1
CCRF-CEM = assay: Growth inhibition of human CCRF-CEM cells after 48 hrs by sulforhodamine B assay; format: functional; how it was run: as §1
SR = assay: Growth inhibition of human SR cells after 48 hrs by sulforhodamine B assay; format: functional; how it was run: as §1
[12] = Growth inhibition of human HCT116 cells after 48 hrs by sulforhodamine B assay; format: functional; settings: HCT-116, 48 h; how it was run: as §1
[13] = read-out: LC50 (the source's name)

| Compound | GI50 (DU-145) | GI50 [1] | GI50 (MCF7) | GI50 [2] | GI50 [3] | GI50 (HOP-62) | GI50 (NCI-H522) | GI50 [5] | GI50 [6] | GI50 (NCI-H226) | GI50 [7] | GI50 (HL-60(TB)) | GI50 [8] | GI50 (MDA-MB-231) | GI50 [9] | GI50 [10] | GI50 (SN12C) | GI50 (SF-268) | GI50 (SR) | GI50 [12] | further results |
| --- | --- | --- | --- | --- | --- | --- | --- | --- | --- | --- | --- | --- | --- | --- | --- | --- | --- | --- | --- | --- | --- |
| CC1CCCc2c1nc(N)c(C#N)c2-c1cccn1C (centres undefined) | > 100 µM | > 100 µM | > 100 µM | 77.6 µM | > 100 µM | > 100 µM | 66.1 µM | 69.1 µM | > 100 µM | 64.6 µM | 47.9 µM | 0.42 µM | > 100 µM | 69.2 µM | 33.1 µM | 79.4 µM | 30.2 µM | > 100 µM | 3.39 µM | > 100 µM | inhibition (INH) [4]: 9%; GI50 (IGROV-1): 70.8 µM; GI50 (SNB-75): 22.4 µM; TGI (SNB-75): 85.1 µM; inhibition (INH) [11]: 16%; GI50 (A498): 91.2 µM; GI50 (CCRF-CEM): > 100 µM; TGI (SR): 20.4 µM; CC50 (SR; [13]): 91.2 µM |
| Cn1cccc1-c1cc(-c2ccccc2)nc(N)c1C#N | > 100 µM | > 100 µM | > 100 µM | 46.8 µM | > 100 µM | 81.3 µM | 61.6 µM | 60.2 µM | 95.5 µM | > 100 µM | 0.01 µM | 0.76 µM | 33.9 µM | 67.6 µM | 44.7 µM | 53.7 µM | > 100 µM | 79.4 µM | 35.5 µM | > 100 µM | inhibition (INH) [4]: 12%; TGI [7]: 0.05 µM; GI50 (IGROV-1): > 100 µM; GI50 (SNB-75): 18.6 µM; TGI (SNB-75): 77.6 µM; inhibition (INH) [11]: 27%; GI50 (A498): 91.2 µM; GI50 (CCRF-CEM): 0.08 µM; LC50 (concentration causing net 50% loss of initial cells) (CCRF-CEM): 3.55 µM; TGI (CCRF-CEM): 0.38 µM |
| COc1ccc(-c2cc(-c3cccn3C)c(C#N)c(=O)[nH]2)cc1OC | > 100 µM | 22.9 µM | > 100 µM | > 100 µM |  | > 100 µM | > 100 µM | 34.7 µM | 30.9 µM | > 100 µM | 0.05 µM | > 100 µM | > 100 µM | > 100 µM |  | > 100 µM | > 100 µM | > 100 µM | 0.48 µM | 91.2 µM | inhibition (INH) [4]: 17%; TGI [7]: 9.77 µM; inhibition (INH) [11]: 31% |
| Cc1cc(C(C)(C)C)c(O)c(C(C)(C)C)c1 [BUTYLATED HYDROXYTOLUENE] |  |  |  |  |  |  |  |  |  |  |  |  |  |  |  |  |  |  |  |  | inhibition (INH) [4]: 20%; inhibition (INH) [11]: 36% |
| Cn1cccc1-c1cc(-c2cccs2)nc(N)c1C#N | > 100 µM | > 100 µM | > 100 µM | 85.1 µM | > 100 µM | > 100 µM | > 100 µM | > 100 µM | > 100 µM | > 100 µM | > 100 µM | > 100 µM | > 100 µM | > 100 µM | 87.1 µM | > 100 µM | > 100 µM | > 100 µM | 5.37 µM | > 100 µM | GI50 (IGROV-1): > 100 µM; GI50 (SNB-75): 45.7 µM; GI50 (A498): > 100 µM; GI50 (CCRF-CEM): > 100 µM; TGI (SR): 67.6 µM |
| CC1CCCc2c1[nH]c(=O)c(C#N)c2-c1cccn1C (centres undefined) | > 100 µM | > 100 µM | > 100 µM | 69.2 µM | > 100 µM | > 100 µM | > 100 µM | > 100 µM | > 100 µM | > 100 µM | > 100 µM | > 100 µM | > 100 µM | > 100 µM | > 100 µM | > 100 µM | > 100 µM | > 100 µM | > 100 µM | > 100 µM | GI50 (IGROV-1): > 100 µM; GI50 (SNB-75): 39.8 µM; GI50 (A498): > 100 µM; GI50 (CCRF-CEM): > 100 µM |
| Cn1cccc1-c1cc(-c2ccccc2)[nH]c(=O)c1C#N | > 100 µM | 29.1 µM | > 100 µM | > 100 µM | > 100 µM | > 100 µM | > 100 µM | 85.1 µM | 31.7 µM | > 100 µM | 0.11 µM | > 100 µM | > 100 µM | 83.2 µM | 97.7 µM | > 100 µM | > 100 µM | > 100 µM | > 100 µM | > 100 µM | TGI [1]: 57.4 µM; TGI [7]: 0.13 µM; GI50 (IGROV-1): > 100 µM; GI50 (SNB-75): 47.4 µM; GI50 (A498): 27.5 µM; GI50 (CCRF-CEM): > 100 µM |
| Cn1cccc1-c1cc(-c2cccs2)[nH]c(=O)c1C#N | > 100 µM | > 100 µM | > 100 µM | > 100 µM | 13.8 µM | 83.2 µM | 25.7 µM | > 100 µM | 52.5 µM | 69.2 µM | 10 µM | > 100 µM | > 100 µM | > 100 µM | 72.4 µM | > 100 µM | > 100 µM | > 100 µM | > 100 µM | > 100 µM | TGI [3]: 27.5 µM; CC50 [3, 13]: 54.9 µM; TGI [7]: 40.7 µM; GI50 (IGROV-1): 22.9 µM; GI50 (SNB-75): 38.1 µM; GI50 (A498): 17.8 µM; GI50 (CCRF-CEM): > 100 µM |
